Laboratory results from ChEMBL document CHEMBL1135898, “Synthesis and antimycobacterial activity of 6-arylpurines: the requirements for the N-9 substituent in active antimycobacterial purines” (J Med Chem, 2002).
≈ marks a conversion by molar mass, not a printed value.

How the values were obtained:
[1] = tested on: Mycobacterium tuberculosis; assay: Minimum Inhibitory Concentration against drug-resistant strain of Mycobacterium tuberculosis Erdman; assay type: functional
Procedure, shortened: (§1)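 MICs by microplate alamar blue assay against M. tuberculosis strains resistant to isoniazid (ATCC 35822), rifampin (ATCC 35838), ethambutol, kanamycin or ciprofloxacin, drug-sensitive strain Erdman, and M. avium (ATCC 25291). MIC = minimum concentration giving 90% growth inhibition.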

[2] = tested on: Mycobacterium avium; assay: Minimum Inhibitory Concentration against drug-resistant strain of Mycobacterium tuberculosis avium; assay type: functional; procedure, shortened: as §1

SMILES: Clc1nc(-c2ccco2)c2ncn(Cc3ccccc3)c2n1
- MIC [1]: 12.5 µg/mL (≈ 40.2 µM)
- MIC [2]: 25 µg/mL (≈ 80.5 µM)
